# Assay results pooled from the literature.
# Lines come from different studies, so protocols differ.
# MAP3K7: Mitogen-activated protein kinase kinase kinase 7 (MAP3K7, Homo sapiens, UniProt O43318)
# MAL12: Alpha-glucosidase MAL12 (MAL12, Saccharomyces cerevisiae S288c, UniProt P53341)
Structure (SMILES),target,assay,conditions,measurement,result
CNC(=O)c1ccccc1Nc1nc(Nc2ccc(CO)cc2)ncc1Cl,MAP3K7,"enzyme activity, inhibitor",1 µM,remaining activity,42.9%
COc1cc(O)c2c(c1)O[C@H](c1ccccc1)CC2=O,MAL12,"enzyme activity, inhibitor, absorbance",50 µM,inhibition,15.1%
CCCCCCCCCCCCCC(=O)OCC(C)(C)CC1=C(O)C(=O)c2ccccc2C1=O,MAL12,"enzyme activity, inhibitor",50 µM,inhibition,> 70%
C1=C/COCc2cc(ccc2OCCN2CCCC2)Nc2nccc(n2)-c2cccc(c2)COC/1,"Mitotic checkpoint serine/threonine-protein kinase BUB1 (BUB1, Homo sapiens, UniProt O43683)",binding,0.1 µM,remaining binding,91%
CC(=O)ON=C1C=CC(=C(C#N)c2ccccc2)C=C1,"Glycogen synthase kinase 3 (Plasmodium falciparum, UniProt O77344)","enzyme activity, inhibitor, ADP detection",20 µM,activity vs control,89%
O=c1c(O)c(-c2ccc(O)cc2)oc2cc(O)cc(O)c12,MAL12,"enzyme activity, inhibitor, absorbance",50 µM,inhibition,39.8%
C#Cc1cnc(Nc2ccnc(CO)c2)nc1Nc1ccccc1S(C)(=O)=NC#N (stereo not drawn),MAP3K7,"enzyme activity, inhibitor",1 µM,remaining activity,78.9%
COc1cc2c3c(c1OC)-c1c(OC)ccc(O)c1CC3N(C)CC2 (stereo not drawn),"Alpha-1A adrenergic receptor (ADRA1A, Homo sapiens, UniProt P35348)","ligand displacement, radioligand",10 µM,inhibition,9%
O=c1cc(-c2ccccc2)oc2cc(O)cc(O)c12,MAL12,"enzyme activity, inhibitor, absorbance",50 µM,inhibition,31.2%
CNC(=O)c1ccccc1Nc1nc(Nc2ccc(CO)nc2)ncc1Cl,MAP3K7,"enzyme activity, inhibitor",1 µM,remaining activity,64.9%
O=c1cc(-c2ccc(O)c(O)c2)oc2cc(O)cc(O)c12,MAL12,"enzyme activity, inhibitor, absorbance",50 µM,inhibition,34.4%
CCCCC(=O)Nc1ccc(-c2ccc3ncn(CCC)c(=O)c3c2)cn1,"Wee1-like protein kinase 2 (WEE2, Homo sapiens, UniProt P0C1S8)","binding, competition with immobilised ligand",0.5 µM,remaining binding,100%
